Tests used:
HL-60 = assay: Antiproliferative activity against human HL60 cells after 62 hrs by MTS assay; type: functional, cell-based; details: HL-60, 62 h
In short: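 HL-60 cells kept in RPMI-1640 with 10% heat-inactivated FBS, penicillin/streptomycin, 37 °C, 5% CO2. Seeded at 2.0 × 10^4 cells/mL with increasing compound concentrations for 62 h. MTS reagent added, formazan absorbance read at 492/620 nm after 2 h. IC50 from linear regression of viability against log concentration. Mean ± SD of triplicate tests.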

[1] = Drug uptake in human HL60 cells at 100 uM after 3 hrs by indirect competitive ELISA; type: ADME, cell-based; details: hl-60, 3 h
In short: (§1)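 HL-60 cells at 5.0 × 10^5 cells/mL were preincubated 1 h, then exposed to compound (final 1, 10 or 100 μM) for 3 h. Cells were washed three times in PBS and lysed in RIPA buffer on ice for 20 min. Cleared supernatant was run in icELISA: HT–HSA coated plate, competition with mAb 1D2, HRP anti-mouse IgG, ABTS, A405. Result given as ng per 5 × 10^6 cells and uptake rate %.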

[2] = Drug uptake in human HL60 cells at 10 uM after 3 hrs by indirect competitive ELISA; type: ADME, cell-based; details: hl-60, 3 h; in short: as §1
[3] = Drug uptake in human HL60 cells at 1 uM after 3 hrs by indirect competitive ELISA; type: ADME, cell-based; details: hl-60, 3 h; in short: as §1

Row | IC50 (HL-60) | SMILES | Drug uptake [1] | Drug uptake [2] | Drug uptake [3]
1 | > 100 µM | COC1=C[C@]23CCCN2C(=O)c2cc4c(cc2[C@@H]3[C@@H]1OC(=O)[C@@](O)(CCC(C)(C)O)CC(=O)O)OCO4 | – | – | –
2 | > 100 µM | COC1=C[C@]23CCC(=O)N2CCc2cc4c(cc2[C@@H]3[C@@H]1OC(=O)[C@@](O)(CCC(C)(C)O)CC(=O)O)OCO4 | – | – | –
3 | > 100 µM | COC(=O)C[C@](O)(CCC(C)(C)O)C(=O)O[C@@H]1C(OC)=C[C@]23CCC(=O)N2CCc2cc4c(cc2[C@H]13)OCO4 | 0.02% | 0.02% | 0.09%
4 | > 100 µM | COC(=O)C[C@](O)(CCC(C)(C)O)C(=O)O[C@@H]1C(OC)=C[C@]23CCCN2C(=O)c2cc4c(cc2[C@H]13)OCO4 | – | – | –
5 | > 100 µM | COC1=C[C@]23CCCN2CCc2cc4c(cc2[C@@H]3[C@@H]1OC(=O)[C@@](O)(CCC(C)(C)O)CC(=O)O)OCO4 | – | – | –

Row | SMILES | IC50 (HL-60) | Drug uptake [1] | Drug uptake [2] | Drug uptake [3]
6 | COC1=C[C@]23CCCN2CCc2cc4c(cc2[C@@H]3[C@@H]1O)OCO4 [CEPHALOTAXINE] | 61.2 µM | – | – | –
7 | COC(=O)C[C@](O)(CCCC(C)(C)O)C(=O)O[C@@H]1C(OC)=C[C@]23CCCN2CCc2cc4c(cc2[C@H]13)OCO4 [OMACETAXINE MEPESUCCINATE] | 0.022 µM | – | – | –
8 | COC(=O)C[C@](O)(CCC(C)(C)O)C(=O)O[C@@H]1C(OC)=C[C@]23CCCN2CCc2cc4c(cc2[C@H]13)OCO4 [HARRINGTONINE] | 0.047 µM | 0.35% | 0.61% | 3.34%
